# Screening data as filed in PubChem.
# An excerpt weighted towards active compounds, which were near 2.6% of everything screened.
# RanGTP-Imp inh = inhibitors of RanGTP-importin-beta interaction, primary screen, biochemical, FRET, CFP-Ran, YFP-importin-beta, homogeneous | cell-free CFP-Ran/YFP-importin-beta FRET ratio | inhibition, % (concentration not given with the values) | 300,000 compounds, 1.1% hits | AID 2216;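 active = more than half of the replicate wells show a fall in the fluorescence ratio signal beyond about 16%, limit read from the data, passing the limit was not always enough; inconclusive = exactly half of the replicate wells pass the set limit; inactive = fewer than half of replicates pass the limit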;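 note: 0% = DMSO wells and 100% = Ran loaded with GDP instead of GTP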
# Runt-CBFb FRET = blocks binding of human RUNX1 Runt domain to CBFb | Q01196+Q13951 | Cerulean-Runt/Venus-CBFb FRET ratio 530/480, 1 h | inhibition, % at 20 µM | 220,000 compounds, 0.46% hits;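 active = inhibition over about 50% at 20 µM in the single-dose screen, limit read from the data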;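 note: 0% = DMSO wells and 100% = excess unlabeled CBFb competitor control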
#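 test system = Cerulean-Runt domain fusion protein, energy donor | probe or stimulus = Venus-CBFb binding partner, 100 nM | incubation = two 1 h room-temperature incubations shielded from light | detection = fluorescence energy transfer, 422 nm excitation, 530/480 nm emission | measure = loss of energy transfer signal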
# IMP-1 inh = blocks Pseudomonas aeruginosa IMP-1 metallo-beta-lactamase; purified IMP-1, nitrocefin hydrolysis, epi-absorbance fluorescence; inhibition, % at 5.6 µM; 290,000 compounds, 0.45% hits; AID 1556;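 active = inhibition above the mean plus 3 SD of all compounds in the same screening run, cut at about 4.5% in these data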;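 note: 0% = IMP-1 with DMSO and 100% = DMSO wells lacking enzyme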
#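 Test system: recombinant IMP-1 enzyme, purified / Medium: HEPES buffer pH 7.1 with ZnSO4 and Brij 35 / Doses: single dose, 5.6 µM / Times: 25 °C, 15 min preincubation, 25 min reaction / Detection: Epi-absorbance via hydrolysed-nitrocefin quenching of white-plate fluorescence, 480/530 nm, EDTA stop / Evaluation: percent inhibition from optical density relative to buffer-blank wells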
# Runt-SMMHC FRET = inhibitors of human RUNX1 Runt domain binding to CBFb-SMMHC | inhibition, % at 20 µM | 220,000 compounds, 0.74% hits | Cerulean-Runt/Venus-CBFb-SMMHC FRET ratio 530/480, 1 h;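 active = mean inhibition across duplicate retests at 20 µM reaching about 50%, limit read from the data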;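 note: 0% = DMSO wells and 100% = wells with excess untagged CBFb-SMMHC; inhibitors lower the FRET ratio by blocking Runt binding to CBFb-SMMHC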
# VIM-2 inh = blocks Pseudomonas aeruginosa VIM-2 metallo-beta-lactamase; purified VIM-2, nitrocefin hydrolysis, epi-absorbance fluorescence; inhibition, % at 5.6 µM; 290,000 compounds, 0.89% hits; AID 1527;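 active = inhibition above the mean of all tested compounds plus 3 SD, cutoff set per screening run, cut at about 7.5% in these data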;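 note: red hydrolysis product quenches plate fluorescence so inhibitors raise well fluorescence; 0% = enzyme with DMSO and 100% = DMSO without enzyme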
# Numbers without * were called inactive; ? = inconclusive; / = not tested or not shown.
SMILES,RanGTP-Imp inh,Runt-CBFb FRET,IMP-1 inh,Runt-SMMHC FRET,VIM-2 inh
CC(C)CCC(C)N=Cc1c(O)n(Cc2ccccc2)c(=O)c2ccccc12 (stereo not drawn),5,0,-4,1,-2
COc1ccc(-c2cc(-c3nnc(-c4ccncc4)o3)c3ccccc3n2)cc1,3,34,-1,70*,-3
Cc1ccc(S(=O)(=O)[N-]c2nc3ccccc3nc2-n2cc[n+](Cc3ccccc3)c2)cc1,14*,19,-2,39,1
Cc1cc(OC(C)C(=O)NCCCN2CCOCC2)c2c(C)cc(=O)oc2c1 (stereo not drawn),?,/,-1,/,1
CC1CCCCN1C(=O)c1cc2c(=O)n3ccccc3nc2s1 (stereo not drawn),1,/,-1,/,1
Cc1ccc2nc3c(cc2c1)c(NC(=O)C1CCCO1)nn3CC(C)C (stereo not drawn),71*,41,1,59*,-3
COc1ccc(CCC(=O)Nc2nnc(C(F)(F)F)s2)cc1,6,/,8.7*,/,-3
COc1ccc(OC)c(N(CC(=O)N2CCCC2)S(=O)(=O)c2ccc(OC)c(OC)c2)c1,-3,-1,0,-2,-1
O=C1c2ccccc2C(=O)N1c1ccc(Br)c2cccnc12,6,0,0,-4,3
C=CCn1c(SCc2ccc(C(=O)Nc3ccccc3)cc2)nnc1-c1ccccc1,-1,-3,-2,-10,-2
Nc1cccc2c1C(=O)N(C(=O)/C=C/c1ccc(F)cc1)C2=O,5,-58,2,86*,-2
COc1ccc(CC(=O)O)cc1O,-5,3,-3,2,-2
CC(C)(CNc1ccc(C(F)(F)F)cc1[N+](=O)[O-])N1CCOCC1,-2,/,-2,/,-2
Cc1ccc(C)c(S(=O)(=O)N2CCC(c3nc4c(nnn4Cc4ccc(F)cc4)c(=O)[nH]3)CC2)c1,/,-8,-1,-3,-1
Cc1cc(N2CCN(C3CCCC3)CC2)n2c(nc3ccccc32)c1C#N,7,32,0,53*,6
Cc1ccc(C)c(NC(=O)NCCN2CCCCC2)c1,-1,/,-2,/,-2
O=S(=O)(c1ccc(Cl)cc1)N1CCC(N2CCCCCC2)CC1,0,-2,5.7*,1,-2
C=CCn1c(-c2ccccc2OC)n[nH]c1=S,3,7,-2,15,9.8*
Cc1cccc(-n2cnc(C(=O)O)c2)n1,5,-1,-1,2,9.7*
Cc1ccc2c(c1)c1ccc3c(c1n2C)C(=O)C=CC3=O,/,55*,-1,32,12*
CC(=O)COc1ccc2oc(=O)cc(-c3cc4ccccc4o3)c2c1,3,/,-2,/,8.3*
O=[N+]([O-])c1ccc(NC(=S)N2CCOCC2)cc1,-4,2,-1,1,-2
Cc1cc(C)c2c(c1)C1C=CCC1C(c1ccc(S(=O)(=O)N3CCOCC3)cc1)N2 (stereo not drawn),3,6,5.8*,-2,-1
O=C(CN1C(=O)CSc2ccc(S(=O)(=O)N3CCOCC3)cc21)N1CCCCC1,62*,/,-2,/,-5
COc1ccccc1N(C)C(=O)c1cc(S(=O)(=O)N2CCCC2)cn1C,3,/,-4,/,-2
SMILES,RanGTP-Imp inh,Runt-CBFb FRET,IMP-1 inh,Runt-SMMHC FRET,VIM-2 inh
COc1ccc(C(=O)Nc2sc(C)c(-c3ccccc3)c2C#N)cc1OC,79*,2,-2,6,-4
O=C(NCc1ccco1)c1cnc2ccccn2c1=O,-1,-1,-4,0,-2
CC(=O)Nc1ccc(S(=O)(=O)c2c(N)n(CCN3CCOCC3)c3nc4ccccc4nc23)cc1,-2,30,-3,10,-3
CC(C)(C)C(=O)Nc1sc2c(c1C#N)CCN(Cc1ccccc1)C2,150*,/,-1,/,0
Cc1cccc(CC(=O)NCC2CCCCC2)c1,2,/,-3,/,1
O=C(c1ccc(S(=O)(=O)N2CCCCCC2)cc1)N1CCC(CN2C(=O)c3cccc4cccc(c34)C2=O)CC1,0,/,5.2*,-2,-4
COc1cccc2cc(C(=O)NC3CC4CCC3C4)oc12 (stereo not drawn),26*,/,-3,/,-2
O=C1CSC(=S)N1c1cccc(F)c1,0,/,4.9*,/,2
